# Legend:
# Assay type in all cases: functional
# [1] = test system: Mycobacterium tuberculosis variant bovis; test: In vitro activity against Mycobacterium. tuberculosis (strain type-ATCC 27289).at pH 5.8
# In short: (§1)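 Middlebrook 7H10 agar plus 10% OADC at pH 5.8 in compartmented plates, with serial twofold dilutions from 200 to 3.12 µg/mL. Plates were prepared 24–48 h before use and stored at 4 °C. A drug-free compartment was included per isolate. Incubation was 37 °C for 4 weeks. MIC was the lowest level producing 99% (2 log) inhibition of growth.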
# [2] = test system: Mycobacterium tuberculosis variant bovis; test: In vitro activity against Mycobacterium. tuberculosis (strain type-ATCC 27289)at pH 6.6
# In short: (§2)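 Twofold serial dilutions (200–3.12 µg/mL) in 7H10 agar with 10% OADC enrichment at pH 6.6, in compartmented plates. Plates were stored at 4 °C and used within 24–48 h. A no-drug compartment served as control for each isolate. Plates were incubated for 4 weeks at 37 °C. MIC was the lowest concentration giving 99% (2 log) growth inhibition.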
# [3] = test system: Mycobacterium tuberculosis variant bovis; test: In vitro activity against Mycobacterium. tuberculosis (strain type-ATCC 27289).at pH 6.6; in short: as §2
# [4] = test system: Mycobacterium tuberculosis variant bovis; test: In vitro inhibitory activity against Mycobacterium tuberculosis (strain type-ATCC 27289) at pH 5.8.; in short: as §1
# [5] = test system: Mycobacterium tuberculosis variant bovis; test: In vitro inhibitory activity against Mycobacterium tuberculosis (strain type-ATCC 27289). at pH 6.6; in short: as §2
# [6] = test system: Mycobacterium tuberculosis variant bovis; test: In vitro activity against Mycobacterium. tuberculosis (strain type-ATCC 27289)at pH 5.8.; in short: as §1
# [7] = test system: Mycobacterium tuberculosis variant bovis; test: In vitro inhibitory activity against Mycobacterium. tuberculosis (strain type-ATCC 27289).at pH 5.8; in short: as §1
# [8] = test system: Mycobacterium tuberculosis variant bovis; test: In vitro inhibitory activity against Mycobacterium. tuberculosis (strain type-ATCC 27289).at pH 6.6; in short: as §2
# [9] = test system: Mycobacterium tuberculosis variant bovis; test: In vitro activity against Mycobacterium. tuberculosis (strain type-ATCC 27289). at pH 6.6; in short: as §2
# [10] = test system: Mycobacterium tuberculosis variant bovis; test: In vitro inhibitory activity against Mycobacterium tuberculosis (strain type-ATCC 27289). at pH 5.8; in short: as §1
Structure (SMILES),MIC [1],MIC [3],further results
O=C(Oc1c(F)c(F)c(F)c(F)c1F)c1cnccn1,12.5 µg/mL,–,MIC [2]: 100 µg/mL
O=C(Oc1ccc([N+](=O)[O-])cc1)c1cnccn1,3.12 µg/mL,100 µg/mL,–
O=C(O)c1cnccn1 [PYRAZINOIC ACID],–,–,MIC [4]: 100 µg/mL; MIC [5]: > 200 µg/mL
Cc1ccc(OC(=O)c2cnccn2)cc1,6.25 µg/mL,50 µg/mL,–
O=C(Oc1ccc(-c2ccccc2)cc1)c1cnccn1,25 µg/mL,100 µg/mL,–
O=C(OC(C(F)(F)F)C(F)(F)F)c1cnccn1,> 200 µg/mL,–,–
O=C(OCCCl)c1cnccn1,–,–,MIC [6]: 6.25 µg/mL
O=C(OCCBr)c1cnccn1,–,> 200 µg/mL,–
CC(C)(C)c1ccc(OC(=O)c2cnccn2)cc1,25 µg/mL,200 µg/mL,–
NC(=O)c1cnccn1 [PYRAZINAMIDE],–,–,MIC [7]: > 200 µg/mL; MIC [8]: > 200 µg/mL
CCCOC(=O)c1cnccn1,6.25 µg/mL,25 µg/mL,–
C=CCOC(=O)c1cnccn1,< 3.12 µg/mL,200 µg/mL,–
O=C(OCC(F)(F)F)c1cnccn1,25 µg/mL,–,MIC [9]: > 200 µg/mL
CN(C)CCOC(=O)c1cnccn1,–,–,MIC [10]: 12.5 µg/mL; MIC [5]: 200 µg/mL

# From ChEMBL document CHEMBL1125418, “Antimycobacterial activity of a series of pyrazinoic acid esters” (1992)
